In ChEMBL document CHEMBL5678806, “NMS-P937, an orally available, specific small-molecule polo-like kinase 1 inhibitor with antitumor activity in solid and hematologic malignancies” (Mol Cancer Ther, 2012):
The source made the active and inactive calls. The calls are words filed in the database; no cut-off is given here.

Tests used:
[1] = target: Cytoplasmic tyrosine-protein kinase BMX (Homo sapiens) (UniProt P51813); test: Inhibition of recombinant human Bmx assessed as residual activity at 0.1 uM relative to control
Chain of Cytoplasmic tyrosine-protein kinase BMX (Homo sapiens) (P51813 whole entry): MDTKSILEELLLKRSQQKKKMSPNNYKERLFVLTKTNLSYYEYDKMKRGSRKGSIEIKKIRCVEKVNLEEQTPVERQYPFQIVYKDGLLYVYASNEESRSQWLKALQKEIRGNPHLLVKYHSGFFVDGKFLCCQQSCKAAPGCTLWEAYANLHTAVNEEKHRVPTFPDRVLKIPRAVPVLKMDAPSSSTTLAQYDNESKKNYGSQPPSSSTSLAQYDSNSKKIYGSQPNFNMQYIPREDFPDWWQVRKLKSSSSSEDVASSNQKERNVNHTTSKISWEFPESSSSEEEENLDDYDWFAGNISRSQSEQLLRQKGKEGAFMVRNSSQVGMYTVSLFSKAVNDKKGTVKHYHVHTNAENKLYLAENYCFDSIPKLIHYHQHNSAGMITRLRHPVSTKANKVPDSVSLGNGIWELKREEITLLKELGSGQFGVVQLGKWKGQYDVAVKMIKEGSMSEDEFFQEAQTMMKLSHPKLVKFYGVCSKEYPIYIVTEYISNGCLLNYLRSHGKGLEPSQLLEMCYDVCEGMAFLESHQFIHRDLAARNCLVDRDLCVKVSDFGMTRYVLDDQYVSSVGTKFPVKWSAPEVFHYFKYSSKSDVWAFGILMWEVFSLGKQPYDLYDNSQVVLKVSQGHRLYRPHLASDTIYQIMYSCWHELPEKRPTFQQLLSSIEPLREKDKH

A2780 [2] = test: Induction of cell cycle arrest in human A2780 cells assessed as accumulation of cells in G2/M phase by measuring CDK1 phosphorylation on Tyr15 incubated for 24 hrs by Western blotting analysis; type: functional, cell-based; conditions: dose 0.02-0.2 µmol/L
Method in brief: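 A2780 ovarian carcinoma cells treated 24 h with a range of concentrations, with DMSO and nocodazole controls. 20 µg protein extract separated by SDS-PAGE and immunoblotted with chemiluminescent detection. Probed for total and phospho-Thr210 PLK1, phospho-Ser10 histone H3, phospho-Thr199 NPM and phospho-Tyr15 CDK1. Total NPM, tubulin and total CDK1 served as loading controls.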

SN12C = test: Antiproliferative activity against human SN12C cells assessed as inhibition of cell growth incubated for 72 hrs by cell-titer glo assay; type: functional, cell-based
A2780 [3] = test: Induction of mitosis in human A2780 cells xenografted in nu/nu mouse assessed as increased NPM phosphorylation on Thr199 at 60 mg/kg, po administered for 2 to 6 hrs by immunohistochemistry analysis; type: functional, organism-based; conditions: time 2-6 hrs
[4] = target: Tyrosine-protein kinase SYK (Homo sapiens, UniProt P43405); test: Inhibition of N-terminal His6-tagged recombinant full-length human Syk expressed in baculovirus infected Sf21 cells assessed as residual activity at 1 uM relative to control
[5] = target: Serine/threonine-protein kinase PAK 4 (Homo sapiens, UniProt O96013); test: Inhibition of PAK4 (unknown origin) in presence of [gamma-33P]ATP
LN-229 = test: Antiproliferative activity against human LN-229 cells assessed as inhibition of cell growth incubated for 72 hrs by cell-titer glo assay; type: functional, cell-based; conditions: LN-229, 72 h
Method in brief: (§1)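 Cells seeded at 10,000–30,000/cm² (adherent) or 100,000/mL (nonadherent) in medium with 10% fetal calf serum; after 24 h, treated in duplicate with serial dilutions for 72 h. Viable cell number read by CellTiter-Glo luminescence; IC50 from sigmoidal fit; at least two independent experiments.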

[6] = target: Macrophage colony-stimulating factor 1 receptor (Homo sapiens) (UniProt P07333); test: Inhibition of N-terminal His6-tagged recombinant human Fms (538 to end residues) expressed in baculovirus infected Sf21 cells assessed as residual activity at 1 uM relative to control
Chain of Macrophage colony-stimulating factor 1 receptor (Homo sapiens) (P07333 whole entry): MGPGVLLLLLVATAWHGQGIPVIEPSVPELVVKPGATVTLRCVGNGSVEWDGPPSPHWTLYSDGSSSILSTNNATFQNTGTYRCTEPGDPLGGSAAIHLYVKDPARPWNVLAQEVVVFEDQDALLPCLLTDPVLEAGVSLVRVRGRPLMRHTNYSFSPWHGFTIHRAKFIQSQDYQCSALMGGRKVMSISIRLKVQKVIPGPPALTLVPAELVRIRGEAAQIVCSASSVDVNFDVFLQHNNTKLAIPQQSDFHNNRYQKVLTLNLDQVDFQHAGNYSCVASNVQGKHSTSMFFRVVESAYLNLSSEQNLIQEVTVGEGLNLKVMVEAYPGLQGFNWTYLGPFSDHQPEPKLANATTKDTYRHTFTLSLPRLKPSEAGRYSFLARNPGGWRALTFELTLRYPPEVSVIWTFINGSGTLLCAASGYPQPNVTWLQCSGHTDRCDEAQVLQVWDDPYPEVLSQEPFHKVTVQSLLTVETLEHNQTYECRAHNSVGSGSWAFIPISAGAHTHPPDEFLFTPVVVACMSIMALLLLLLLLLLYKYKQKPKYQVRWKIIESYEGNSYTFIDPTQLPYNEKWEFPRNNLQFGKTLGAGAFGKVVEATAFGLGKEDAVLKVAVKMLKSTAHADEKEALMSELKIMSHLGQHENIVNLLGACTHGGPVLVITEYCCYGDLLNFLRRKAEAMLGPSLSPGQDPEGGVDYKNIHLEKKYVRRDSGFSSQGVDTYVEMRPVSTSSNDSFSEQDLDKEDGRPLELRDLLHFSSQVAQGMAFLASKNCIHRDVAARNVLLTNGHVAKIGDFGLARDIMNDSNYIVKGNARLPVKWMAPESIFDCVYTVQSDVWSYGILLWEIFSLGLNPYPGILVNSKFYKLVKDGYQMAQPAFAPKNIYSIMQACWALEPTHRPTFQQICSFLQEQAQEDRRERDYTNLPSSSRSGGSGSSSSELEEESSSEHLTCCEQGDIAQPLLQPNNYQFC

LoVo = test: Antiproliferative activity against human LoVo cells assessed as inhibition of cell growth incubated for 72 hrs by cell-titer glo assay; type: functional, cell-based; method in brief: as §1
[7] = target: Rho-associated protein kinase 1 (Homo sapiens) (UniProt Q13464); test: Inhibition of N-terminal His6-tagged recombinant human ROCK-I (17 to 535 residues) expressed in baculovirus infected Sf21 cells assessed as residual activity at 1 uM relative to control
Chain of Rho-associated protein kinase 1 (Homo sapiens) (Q13464 2-1354 limits assumed): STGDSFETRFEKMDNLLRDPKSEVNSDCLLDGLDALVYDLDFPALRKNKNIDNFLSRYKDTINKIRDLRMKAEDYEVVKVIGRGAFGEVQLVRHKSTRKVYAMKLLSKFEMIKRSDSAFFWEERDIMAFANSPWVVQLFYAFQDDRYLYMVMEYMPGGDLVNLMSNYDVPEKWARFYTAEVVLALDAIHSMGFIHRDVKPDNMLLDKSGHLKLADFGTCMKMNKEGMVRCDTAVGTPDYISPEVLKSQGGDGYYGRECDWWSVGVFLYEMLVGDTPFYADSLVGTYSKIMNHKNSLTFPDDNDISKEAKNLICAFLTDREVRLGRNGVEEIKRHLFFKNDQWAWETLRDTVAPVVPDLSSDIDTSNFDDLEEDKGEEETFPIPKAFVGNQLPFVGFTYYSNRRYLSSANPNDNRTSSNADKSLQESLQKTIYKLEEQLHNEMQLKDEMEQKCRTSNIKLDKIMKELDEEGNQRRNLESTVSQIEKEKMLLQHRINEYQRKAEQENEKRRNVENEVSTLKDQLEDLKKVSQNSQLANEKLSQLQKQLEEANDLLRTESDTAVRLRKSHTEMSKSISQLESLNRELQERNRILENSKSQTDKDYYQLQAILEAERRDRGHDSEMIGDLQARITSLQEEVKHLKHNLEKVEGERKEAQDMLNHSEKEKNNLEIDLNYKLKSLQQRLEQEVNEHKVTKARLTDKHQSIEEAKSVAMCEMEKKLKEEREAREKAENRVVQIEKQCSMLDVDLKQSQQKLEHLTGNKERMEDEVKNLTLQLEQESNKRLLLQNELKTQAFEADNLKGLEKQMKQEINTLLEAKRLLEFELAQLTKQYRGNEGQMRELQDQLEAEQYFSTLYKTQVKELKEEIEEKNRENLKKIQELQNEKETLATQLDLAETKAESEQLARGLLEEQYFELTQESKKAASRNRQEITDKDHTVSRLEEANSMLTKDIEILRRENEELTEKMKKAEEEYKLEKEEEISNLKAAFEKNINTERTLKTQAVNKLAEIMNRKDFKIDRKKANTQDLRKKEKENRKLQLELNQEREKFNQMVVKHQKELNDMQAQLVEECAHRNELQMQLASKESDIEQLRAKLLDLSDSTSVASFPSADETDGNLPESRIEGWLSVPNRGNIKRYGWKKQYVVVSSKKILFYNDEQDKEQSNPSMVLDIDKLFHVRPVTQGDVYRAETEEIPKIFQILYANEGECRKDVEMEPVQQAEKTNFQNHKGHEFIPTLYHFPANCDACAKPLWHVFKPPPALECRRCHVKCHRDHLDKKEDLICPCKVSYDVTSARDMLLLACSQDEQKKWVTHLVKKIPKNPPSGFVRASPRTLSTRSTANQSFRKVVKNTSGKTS

HT-29 = test: Antitumor activity against human HT-29 cells xenografted in nu/nu mouse assessed as tumor growth inhibition at 45 mg/kg, po administered for 3 days and measured after 1 day relative to control; type: functional; conditions: HT-29, 72 h, time 3 day, read-out: TGI
[8] = Cmax in male cynomolgus monkey at 5 mg/kg, po by LC-MS analysis; type: ADME, organism-based, Macaca fascicularis; conditions: in vivo
NCI-H526 = test: Antiproliferative activity against human NCI-H526 cells assessed as inhibition of cell growth incubated for 72 hrs by cell-titer glo assay; type: functional, cell-based; conditions: NCI-H526, 72 h
Method in brief: (§2)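 Cells from ATCC or ECACC, kept in supplier-recommended medium with 1% penicillin-streptomycin at 37°C, 5% CO₂. Seeded at 10,000–30,000/cm² (adherent) or 100,000/mL (nonadherent) in medium with 10% fetal calf serum. Dosed after 24 h in duplicate with serial dilutions. Viable cells read by CellTiter-Glo 72 h later. IC50 from sigmoidal fit. At least two independent experiments.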

PANC-1 = test: Antiproliferative activity against human PANC-1 cells assessed as inhibition of cell growth incubated for 72 hrs by cell-titer glo assay; type: functional, cell-based; conditions: PANC-1, 72 h; method in brief: as §2
NCI-H929 = test: Antiproliferative activity against human NCI-H929 cells assessed as inhibition of cell growth incubated for 72 hrs by cell-titer glo assay; type: functional, cell-based; conditions: NCI-H929, 72 h; method in brief: as §2
SK-BR-3 = test: Antiproliferative activity against human SK-BR-3 cells assessed as inhibition of cell growth incubated for 72 hrs by cell-titer glo assay; type: functional, cell-based; conditions: SK-BR-3, 72 h
[9] = Inhibition of PDGFR (unknown origin) in presence of [gamma-33P]ATP; set-up: species or system Homo sapiens
MOLM-13 = test: Antiproliferative activity against human MOLM-13 cells assessed as inhibition of cell growth incubated for 72 hrs by cell-titer glo assay; type: functional, cell-based; conditions: MOLM-13, 72 h; method in brief: as §2
[10] = target: Mitogen-activated protein kinase 14 (Homo sapiens, UniProt Q16539); test: Inhibition of P38alpha (unknown origin) in presence of [gamma-33P]ATP
Chain of Mitogen-activated protein kinase 14 (Q16539 whole entry): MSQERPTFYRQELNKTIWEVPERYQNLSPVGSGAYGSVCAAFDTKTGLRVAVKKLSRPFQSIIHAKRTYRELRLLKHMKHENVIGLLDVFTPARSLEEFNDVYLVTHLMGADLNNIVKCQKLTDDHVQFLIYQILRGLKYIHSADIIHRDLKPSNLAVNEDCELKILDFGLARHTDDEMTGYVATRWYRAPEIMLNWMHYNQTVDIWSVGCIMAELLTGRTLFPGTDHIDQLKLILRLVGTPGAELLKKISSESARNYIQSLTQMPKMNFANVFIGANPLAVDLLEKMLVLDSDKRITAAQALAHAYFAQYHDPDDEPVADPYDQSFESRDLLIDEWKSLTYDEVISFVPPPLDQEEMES

[11] = Cmax in Beagle dog at 5 mg/kg, iv by LC-MS analysis; type: ADME, organism-based, Canis lupus familiaris; conditions: in vivo
[12] = Antiproliferative activity against human TF-1a cells assessed as inhibition of cell growth incubated for 72 hrs by cell-titer glo assay; type: functional, cell-based
[13] = target: RAC-alpha serine/threonine-protein kinase (Homo sapiens, UniProt P31749); test: Inhibition of AKT1 (unknown origin) in presence of [gamma-33P]ATP
Chain of RAC-alpha serine/threonine-protein kinase (P31749 whole entry): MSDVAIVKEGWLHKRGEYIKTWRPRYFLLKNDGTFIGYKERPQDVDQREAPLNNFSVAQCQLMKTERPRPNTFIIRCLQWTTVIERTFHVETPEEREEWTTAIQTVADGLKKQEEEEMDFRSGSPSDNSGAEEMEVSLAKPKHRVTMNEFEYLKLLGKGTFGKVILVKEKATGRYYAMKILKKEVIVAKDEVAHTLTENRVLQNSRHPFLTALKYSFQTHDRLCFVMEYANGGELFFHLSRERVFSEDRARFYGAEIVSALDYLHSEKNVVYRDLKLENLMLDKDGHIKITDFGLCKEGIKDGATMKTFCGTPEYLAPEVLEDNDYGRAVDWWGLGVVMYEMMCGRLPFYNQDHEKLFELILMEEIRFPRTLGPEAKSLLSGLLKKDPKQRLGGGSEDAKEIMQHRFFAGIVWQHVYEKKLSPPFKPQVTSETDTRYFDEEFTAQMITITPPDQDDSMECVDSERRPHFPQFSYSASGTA

SK-OV-3 = test: Antiproliferative activity against human SK-OV-3 cells assessed as inhibition of cell growth incubated for 72 hrs by cell-titer glo assay; type: functional, cell-based; conditions: SK-OV-3, 72 h
[14] = Antiproliferative activity against human A2780 ADR cells assessed as inhibition of cell growth incubated for 72 hrs by cell-titer glo assay; type: functional, cell-based
Method in brief: (§3)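 Cells seeded 10,000–30,000/cm² (adherent) or 100,000/mL (suspension) in medium with 10% fetal calf serum; after 24 h treated in duplicate with serial dilutions for 72 h. Viable cells read by CellTiter-Glo luminescence; IC50 from sigmoidal fit; at least two independent experiments.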

[15] = Antiproliferative activity against human GBM-0627-GFD cells assessed as inhibition of cell growth incubated for 72 hrs by cell-titer glo assay; type: functional, cell-based; method in brief: as §3
A2780 [16] = test: Induction of cell cycle arrest in human A2780 cells assessed as accumulation of cells at G2/M phase by measuring 4N DNA content incubated for 24 hrs by flow cytometry analysis; conditions: dose 20-200 nmol/L
[17] = target: SRSF protein kinase 3 (Homo sapiens) (UniProt Q9UPE1); test: Inhibition of N-terminal 6His-tagged recombinant human full-length MSSK1 expressed in baculovirus infected Sf21 cells assessed as residual activity at 1 uM relative to control
Chain of SRSF protein kinase 3 (Homo sapiens) (Q9UPE1 whole entry): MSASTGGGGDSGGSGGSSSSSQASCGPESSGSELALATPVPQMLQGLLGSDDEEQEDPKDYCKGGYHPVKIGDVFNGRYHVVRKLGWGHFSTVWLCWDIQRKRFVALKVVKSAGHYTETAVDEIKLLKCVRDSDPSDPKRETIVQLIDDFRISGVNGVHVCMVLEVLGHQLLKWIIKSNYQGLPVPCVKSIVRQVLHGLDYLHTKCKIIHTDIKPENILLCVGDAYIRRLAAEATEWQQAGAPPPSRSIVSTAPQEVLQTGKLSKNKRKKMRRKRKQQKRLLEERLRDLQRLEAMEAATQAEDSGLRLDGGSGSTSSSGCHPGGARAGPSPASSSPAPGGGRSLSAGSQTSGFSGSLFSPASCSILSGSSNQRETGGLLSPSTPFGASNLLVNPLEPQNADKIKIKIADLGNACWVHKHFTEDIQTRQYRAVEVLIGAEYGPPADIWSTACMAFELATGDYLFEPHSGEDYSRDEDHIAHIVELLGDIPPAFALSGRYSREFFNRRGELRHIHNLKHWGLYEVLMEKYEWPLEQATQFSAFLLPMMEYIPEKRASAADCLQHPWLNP

[18] = Oral bioavailability in nu/nu mouse at 10 mg/kg by LC-MS analysis; type: ADME, organism-based; conditions: in vivo
[19] = target: Dual specificity mitogen-activated protein kinase kinase 6 (Homo sapiens) (UniProt P52564); test: Inhibition of N-terminal maltose binding protein-tagged human MKK6 (4 to end residues) expressed in E. coli assessed as residual activity at 0.1 uM relative to control
Chain of Dual specificity mitogen-activated protein kinase kinase 6 (Homo sapiens) (P52564 whole entry): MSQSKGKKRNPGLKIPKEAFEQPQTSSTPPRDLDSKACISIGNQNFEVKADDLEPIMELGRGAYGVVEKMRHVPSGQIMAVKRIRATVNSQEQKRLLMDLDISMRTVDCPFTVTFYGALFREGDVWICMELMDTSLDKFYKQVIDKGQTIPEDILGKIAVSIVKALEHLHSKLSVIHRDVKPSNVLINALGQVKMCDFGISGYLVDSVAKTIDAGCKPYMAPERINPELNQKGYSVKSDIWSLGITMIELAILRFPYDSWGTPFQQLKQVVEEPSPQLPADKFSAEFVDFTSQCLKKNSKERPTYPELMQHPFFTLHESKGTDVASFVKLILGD

With CN1CCN(c2ccc(OC(F)(F)F)c(Nc3ncc4c(n3)-c3c(c(C(N)=O)nn3CCO)CC4)c2)CC1 [ONVANSERTIB] the Activity [1] was 83%, the Activity (A2780 [2]) was “Dose-Dependent Effect” and the IC50 (SN12C) was 62 nM. For the same compound, the Activity (A2780 [3]) was “Active”, the Activity [4] was 89% and the IC50 [5] was over 10000 nM. For the same compound, the IC50 (LN-229) was 62 nM, the Activity [6] was 90% and the IC50 (LoVo) was 65 nM. It also gave an Activity [7] of 132%, an inhibition in vivo at 45 mg/kg (HT-29) of 72% and a Cmax [8] of 1900 nM. For the same compound, the IC50 (NCI-H526) was 31 nM, the IC50 (PANC-1) was 184 nM and the IC50 (NCI-H929) was 63 nM. The IC50 (SK-BR-3) was 35 nM, the IC50 [9] was over 10000 nM and the IC50 (MOLM-13) was 22 nM. For the same compound, the IC50 [10] was over 10000 nM, the Cmax [11] was 1700 nM and the IC50 [12] was 1780 nM. The IC50 [13] was over 10000 nM, the IC50 (SK-OV-3) was 191 nM and the IC50 [14] was 620 nM. The IC50 [15] was 56 nM, the Activity (A2780 [16]) was “Dose-Dependent Effect” and the Activity [17] was 89%. It also gave a bioavailability [18] of 24% and an Activity [19] of 131%.
